Calls of active or inactive are those of the source.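 Rule for the calls: active = compounds whose mean dose-response EC50 for APJ receptor activation is under 20 micromolar; inactive = the rest.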
Target: Apelin receptor (Homo sapiens) (UniProt P35414)
Assay: APJ agonists inducing beta-arrestin recruitment, dose response, cell-based, luminescence, uHTS hits (AID 488748)
Conditions: CHO-K1 APJ PathHunter beta-arrestin
Outline: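 Assay system – CHO-K1 cells stably expressing ProLink-tagged APJ and enzyme-acceptor-fused beta-arrestin · Doses – compound dose series over a concentration range · Schedule – 90 min compound treatment at 25 °C · Detection – beta-gal complementation luminescence · Controls – Apelin-13 agonist as positive control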

Apelin receptor (Homo sapiens), sequence (P35414 whole entry, looked up): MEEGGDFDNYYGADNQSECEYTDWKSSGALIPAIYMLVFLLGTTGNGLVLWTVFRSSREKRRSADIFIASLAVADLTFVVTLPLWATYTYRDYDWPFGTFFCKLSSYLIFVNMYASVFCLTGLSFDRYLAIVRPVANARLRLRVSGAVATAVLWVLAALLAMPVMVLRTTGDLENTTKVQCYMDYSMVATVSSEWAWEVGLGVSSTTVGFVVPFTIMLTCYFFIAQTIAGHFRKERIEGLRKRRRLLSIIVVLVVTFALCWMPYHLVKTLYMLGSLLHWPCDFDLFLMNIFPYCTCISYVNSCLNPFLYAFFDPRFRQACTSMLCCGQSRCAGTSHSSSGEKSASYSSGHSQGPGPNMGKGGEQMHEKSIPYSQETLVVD

| Compound | EC50 |
| --- | --- |
| CCCCCCc1cc2cc(-c3nnc(-c4cc(OC)c(OC)c(OC)c4)o3)c(=O)oc2cc1O | > 100 µM (inactive) |
| COc1ccc(/C=N/Nc2cc(C)nc3ccc(OC)cc23)c(OC)c1 | > 100 µM (inactive) |

The remaining lines, values ahead:

| EC50 | Compound |
| --- | --- |
| > 100 µM (inactive) | CCOC(=O)C1=C(Cn2cnc3ccccc32)NC(=O)NC1c1cc(C)ccc1C (stereo not given) |
| > 100 µM (inactive) | COC(=O)C1=C(Cn2cnc3ccccc32)NC(=O)NC1c1cc(C)ccc1C (stereo not given) |
| 7.6 µM | CC1=CC(=O)C(C(C)C)=C/C1=N/OS(=O)(=O)c1ccccc1 |

Source: PubChem BioAssay AID488748 (Sanford-Burnham Center for Chemical Genomics, 2010)
